# Data reported in ChEMBL document CHEMBL1142636 (2000).
# Legend:
# [1] = tested on: HCT-116; assay: Growth inhibition of human HCT116 cells; format: functional
# [2] = Growth inhibition of human RPMI8266 cells; format: functional
# [3] = Growth inhibition of human […] cells; format: functional
# [4] = tested on: HOP-62; assay: Growth inhibition of human HOP62 cells; format: functional
# [5] = tested on: T47D; assay: Growth inhibition of human T47D cells; format: functional
# Procedure, shortened: (§1)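 Tested at the NCI in its human disease-oriented in vitro screen of 60 tumour cell lines, following the Monks et al. methods. Activity is expressed as GI50, given as log molar values.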
# [6] = tested on: NCI-H322M; assay: Growth inhibition of human NCI-H322M cells; format: functional
# [7] = tested on: TK-10; assay: Growth inhibition of human TK10 cells; format: functional; procedure, shortened: as §1
# [8] = tested on: HCT-15; assay: Growth inhibition of human HCT15 cells; format: functional
# [9] = tested on: SF-295; assay: Growth inhibition of human SF295 cells; format: functional; procedure, shortened: as §1
# [10] = tested on: MDA-MB-435; assay: Growth inhibition of human MDA-MB-435 cells; format: functional
# [11] = tested on: EKVX; assay: Growth inhibition of human EKVX cells; format: functional
# [12] = tested on: KM-20L2; assay: Growth inhibition of human KM20L2 cells; format: functional
# [13] = Growth inhibition of human MCF7/ADR-RES cells; format: functional; settings: NCI/ADR-RES
# [14] = tested on: SNB-75; assay: Growth inhibition of human SNB75 cells; format: functional; procedure, shortened: as §1
# [15] = tested on: Malme-3M; assay: Growth inhibition of human MALME-3M cells; format: functional
# [16] = Growth inhibition of human DMS144 cells; format: functional
# [17] = tested on: MOLT-4; assay: Growth inhibition of human MOLT4 cells; format: functional
# [18] = Growth inhibition of human OVACR4 cells; format: functional
# [19] = tested on: NCI-H226; assay: Growth inhibition of human NCI-H226 cells; format: functional
# [20] = tested on: MCF7; assay: Growth inhibition of human MCF7 cells; format: functional
# [21] = tested on: SF-268; assay: Growth inhibition of human SF268 cells; format: functional; procedure, shortened: as §1
# [22] = tested on: UO-31; assay: Growth inhibition of human UO31 cells; format: functional; procedure, shortened: as §1
# [23] = tested on: M19-MEL; assay: Growth inhibition of human M19-MEL cells; format: functional
# [24] = tested on: SF-539; assay: Growth inhibition of human SF539 cells; format: functional; procedure, shortened: as §1
# [25] = tested on: HCC 2998; assay: Growth inhibition of human HCC2998 cells; format: functional
# [26] = tested on: SR; assay: Growth inhibition of human SR cells; format: functional; procedure, shortened: as §1
# [27] = tested on: PC-3; assay: Growth inhibition of human PC3 cells; format: functional
# [28] = tested on: A549; assay: Growth inhibition of human A549 cells; format: functional
# [29] = tested on: CAKI-1; assay: Growth inhibition of human CAKI1 cells; format: functional
# [30] = tested on: M14; assay: Growth inhibition of human M14 cells; format: functional
# [31] = tested on: UACC-257; assay: Growth inhibition of human UACC257 cells; format: functional; procedure, shortened: as §1
# [32] = Growth inhibition of human OVACR8 cells; format: functional
# [33] = tested on: UACC-62; assay: Growth inhibition of human UACC62 cells; format: functional; procedure, shortened: as §1
# [34] = tested on: SK-OV-3; assay: Growth inhibition of human SK-OV-3 cells; format: functional; procedure, shortened: as §1
# [35] = Growth inhibition of human HL60(TB) cells; format: functional, HL-60(TB); settings: HL-60
# [36] = tested on: NCI-H522; assay: Growth inhibition of human NCI-H522 cells; format: functional
# [37] = tested on: K562; assay: Growth inhibition of human K562 cells; format: functional
# [38] = tested on: LOX IMVI; assay: Growth inhibition of human LOX IMVI cells; format: functional
# [39] = tested on: DU-145; assay: Growth inhibition of human DU145 cells; format: functional
# [40] = tested on: Hs-578T; assay: Growth inhibition of human HS578T cells; format: functional
# [41] = tested on: 786-0; assay: Growth inhibition of human 786-0 cells; format: functional
# [42] = Growth inhibition of human OVACR5 cells; format: functional
# [43] = tested on: SK-MEL-28; assay: Growth inhibition of human SK-MEL-28 cells; format: functional; procedure, shortened: as §1
# [44] = tested on: A498; assay: Growth inhibition of human A498 cells; format: functional
# [45] = tested on: NCI-H460; assay: Growth inhibition of human NCI-H460 cells; format: functional
# [46] = tested on: HOP-92; assay: Growth inhibition of human HOP92 cells; format: functional
# [47] = tested on: COLO 205; assay: Growth inhibition of human COLO205 cells; format: functional
# [48] = tested on: CCRF-CEM; assay: Growth inhibition of human CCRF-CEM cells; format: functional
# [49] = tested on: SW-620; assay: Growth inhibition of human SW620 cells; format: functional; procedure, shortened: as §1
# [50] = tested on: MDA-MB-231; assay: Growth inhibition of human MDA-MB-231 cells; format: functional
# [51] = tested on: BT-549; assay: Growth inhibition of human BT549 cells; format: functional
# [52] = tested on: HOP-18; assay: Growth inhibition of human HOP18 cells; format: functional
# [53] = tested on: ACHN; assay: Growth inhibition of human ACHN cells; format: functional
# [54] = tested on: MDA-N; assay: Growth inhibition of human MDA-N cells; format: functional
# [55] = tested on: DMS-273; assay: Growth inhibition of human DMS273 cells; format: functional
# [56] = tested on: U-251; assay: Growth inhibition of human U251 cells; format: functional; procedure, shortened: as §1
# [57] = tested on: KM12; assay: Growth inhibition of human KM12 cells; format: functional
# [58] = tested on: IGROV-1; assay: Growth inhibition of human IGROV1 cells; format: functional
# [59] = tested on: SK-MEL-2; assay: Growth inhibition of human SK-MEL-2 cells; format: functional; procedure, shortened: as §1
# [60] = Growth inhibition of human LXFL529 cells; format: functional; settings: LXFL 529
# [61] = tested on: NCI-H23; assay: Growth inhibition of human NCI-H23 cells; format: functional
# [62] = tested on: HT-29; assay: Growth inhibition of human HT29 cells; format: functional
# [63] = tested on: SK-MEL-5; assay: Growth inhibition of human SK-MEL-5 cells; format: functional; procedure, shortened: as §1
# [64] = tested on: SNB-19; assay: Growth inhibition of human SNB19 cells; format: functional; procedure, shortened: as §1
# [65] = tested on: DLD-1; assay: Growth inhibition of human DLD1 cells; format: functional
# [66] = tested on: RXF 393; assay: Growth inhibition of human […] cells; format: functional
# [67] = tested on: SN12C; assay: Growth inhibition of human SN12C cells; format: functional; procedure, shortened: as §1
smiles,measurement,setting,value
COc1cc(C(=O)O)cc2c1[nH]c1ccccc12 [MUKOEIC ACID],GI50,[1],25.1 µM
same,GI50,[2],25.1 µM
same,GI50,[3],25.1 µM
same,GI50,[4],25.1 µM
same,GI50,[5],25.1 µM
same,GI50,[6],25.1 µM
same,GI50,[7],25.1 µM
same,GI50,[8],25.1 µM
same,GI50,[9],25.1 µM
same,GI50,[10],25.1 µM
same,GI50,[11],25.1 µM
same,GI50,[12],25.1 µM
same,GI50,[13],25.1 µM
same,GI50,[14],25.1 µM
same,GI50,[15],25.1 µM
same,GI50,[16],25.1 µM
same,GI50,[17],25.1 µM
same,GI50,[18],25.1 µM
same,GI50,[19],25.1 µM
same,GI50,[20],25.1 µM
same,GI50,[21],25.1 µM
same,GI50,[22],25.1 µM
same,GI50,[23],25.1 µM
same,GI50,[24],25.1 µM
same,GI50,[25],25.1 µM
same,GI50,[26],25.1 µM
same,GI50,[27],25.1 µM
same,GI50,[28],25.1 µM
same,GI50,[29],25.1 µM
same,GI50,[30],25.1 µM
same,GI50,[31],25.1 µM
same,GI50,[32],25.1 µM
same,GI50,[33],25.1 µM
same,GI50,[34],25.1 µM
same,GI50,[35],25.1 µM
same,GI50,[36],25.1 µM
same,GI50,[37],25.1 µM
same,GI50,[38],25.1 µM
same,GI50,[39],25.1 µM
same,GI50,[40],25.1 µM
same,GI50,[41],25.1 µM
same,GI50,[42],25.1 µM
same,GI50,[43],25.1 µM
same,GI50,[44],25.1 µM
same,GI50,[45],25.1 µM
same,GI50,[46],25.1 µM
same,GI50,[47],25.1 µM
same,GI50,[48],25.1 µM
same,GI50,[49],25.1 µM
same,GI50,[50],25.1 µM
same,GI50,[51],25.1 µM
same,GI50,[52],25.1 µM
same,GI50,[53],25.1 µM
same,GI50,[54],25.1 µM
same,GI50,[55],25.1 µM
same,GI50,[56],25.1 µM
same,GI50,[57],25.1 µM
same,GI50,[58],25.1 µM
same,GI50,[59],25.1 µM
same,GI50,[60],25.1 µM
same,GI50,[61],25.1 µM
same,GI50,[62],25.1 µM
same,GI50,[63],25.1 µM
same,GI50,[64],25.1 µM
same,GI50,[65],25.1 µM
same,GI50,[66],25.1 µM
same,GI50,[67],25.1 µM
C=C(C)C(O)CCC1(C)C=Cc2c(c(C)cc3c2[nH]c2ccccc23)O1 (stereo not given),GI50,[1],9.77 µM
same,GI50,[2],2.95 µM
same,GI50,[3],10.2 µM
same,GI50,[4],2.45 µM
same,GI50,[5],7.76 µM
same,GI50,[6],7.94 µM
same,GI50,[7],14.1 µM
same,GI50,[8],1.95 µM
same,GI50,[9],4.37 µM
same,GI50,[10],8.32 µM
same,GI50,[13],8.91 µM
same,GI50,[14],3.31 µM
same,GI50,[15],11.2 µM
same,GI50,[17],3.47 µM
same,GI50,[18],16.6 µM
same,GI50,[19],6.31 µM
same,GI50,[20],12.3 µM
same,GI50,[21],5.62 µM
same,GI50,[22],12 µM
same,GI50,[24],3.63 µM
same,GI50,[25],2.19 µM
same,GI50,[26],4.47 µM
same,GI50,[27],6.61 µM
same,GI50,[28],5.01 µM
same,GI50,[30],6.61 µM
same,GI50,[31],8.13 µM
same,GI50,[32],10.7 µM
same,GI50,[34],11 µM
same,GI50,[35],4.27 µM
same,GI50,[36],3.31 µM
same,GI50,[37],2.75 µM
same,GI50,[38],3.09 µM
same,GI50,[39],12.6 µM
same,GI50,[40],3.16 µM
same,GI50,[41],3.89 µM
same,GI50,[42],2.09 µM
same,GI50,[44],13.5 µM
same,GI50,[45],2.34 µM
same,GI50,[46],10.2 µM
same,GI50,[47],2.45 µM
same,GI50,[48],4.17 µM
same,GI50,[49],5.13 µM
same,GI50,[50],3.47 µM
same,GI50,[51],12.9 µM
same,GI50,[53],4.47 µM
same,GI50,[54],3.55 µM
same,GI50,[56],5.37 µM
same,GI50,[57],2 µM
same,CC50,[57]; read-out: pLC50 (the source's name) (converted),9.33 µM
same,GI50,[58],8.32 µM
same,GI50,[59],2.09 µM
same,GI50,[61],10.7 µM
same,GI50,[62],1.7 µM
same,LC50,[62],6.17 µM
same,GI50,[63],10 µM
same,GI50,[64],11.5 µM
same,GI50,[66],2.75 µM
same,GI50,[67],9.55 µM
